What was measured:
[1] = test system: Mus musculus; test: Biodistribution in C57Bl/6JRccHsd mouse salivary gland at 2.86 +/- 1.26 MBq, iv measured at 80 mins by SPECT analysis; format: ADME, organism-based; conditions: in vivo
In short: (§1)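 Organs excised at 5, 20, 40, 80 or 160 min and radioactivity gamma-counted as %ID/g (brain also as %ID). Blocking groups received KYP-2047 (50 µmol/kg, 10 mL/kg, 1% DMSO in 0.9% NaCl) i.p. 10 min before tracer. Mean ± SD, n = 2–4 per time point. Blocking compared by two-tailed Student's t test.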

[2] = test system: Liver; test: Biodistribution in C57Bl/6JRccHsd mouse liver at 2.86 +/- 1.26 MBq, iv measured at 80 mins by SPECT analysis; format: ADME, organism-based; conditions: in vivo; in short: as §1
[3] = test system: Brain; test: Biodistribution in C57Bl/6JRccHsd mouse brain at 2.86 +/- 1.26 MBq, iv measured at 40 mins by SPECT analysis; format: ADME, organism-based; conditions: in vivo; in short: as §1
[4] = test system: Blood; test: Biodistribution in C57Bl/6JRccHsd mouse blood at 2.86 +/- 1.26 MBq, iv measured at 40 mins post dose pretreated with 50 umol/kg, ip prolyl oligopeptidase inhibitor KYP-2047 10 mins before compound dosing by SPECT analysis; format: ADME, organism-based; conditions: in vivo; in short: as §1
[5] = Drug uptake in iv dosed C57Bl/6JRccHsd mouse blood cells measured at 160 mins; format: ADME, organism-based; conditions: in vivo
In short: (§2)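 Mice got tracer i.v., some after i.p. KYP-2047 (50 µmol/kg) 10 min before. Cardiac blood was collected at 20, 40, 80 or 160 min and spun 5 min at 2000 g into cells and plasma. Plasma was precipitated with acetonitrile and pellet and supernatant were gamma-counted. Activity in cells, protein-bound and free plasma is given as % of total blood activity, n = 3.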

[6] = Biodistribution in left brain hemisphere of iv dosed C57BL/6JRccHsd mouse LPS-induced acute neuroinflammation model dosed 24 hrs after LPS challenge and measured at 80 mins post dose; format: ADME, organism-based; conditions: read-out: Drug uptake
In short: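 Male mice under isoflurane got a stereotaxic LPS injection (E. coli 055:B5) into the left striatum, with buprenorphine 0.1 mg/kg s.c. for post-operative pain. The right hemisphere served as intact control. Tracer was given i.v. 24 h later. Left and right hemisphere and whole-brain radioactivity were measured 80 min post injection as %ID/g or %ID, n = 3.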

[7] = test system: Muscle tissue; test: Biodistribution in C57Bl/6JRccHsd mouse muscle at 2.86 +/- 1.26 MBq, iv measured at 80 mins by SPECT analysis; format: ADME, organism-based; conditions: in vivo; in short: as §1
[8] = test system: Lung; test: Biodistribution in C57Bl/6JRccHsd mouse lung at 2.86 +/- 1.26 MBq, iv measured at 80 mins post dose pretreated with 50 umol/kg, ip prolyl oligopeptidase inhibitor KYP-2047 10 mins before compound dosing by SPECT analysis; format: ADME, organism-based; conditions: in vivo; in short: as §1
[9] = test system: Brain; test: Biodistribution in C57Bl/6JRccHsd mouse brain at 2.86 +/- 1.26 MBq, iv measured at 5 mins by SPECT analysis; format: ADME, organism-based; conditions: in vivo; in short: as §1
[10] = test system: Lung; test: Biodistribution in C57Bl/6JRccHsd mouse lung at 2.86 +/- 1.26 MBq, iv measured at 80 mins by SPECT analysis; format: ADME, organism-based; conditions: in vivo; in short: as §1
[11] = Plasma protein binding in human at 2.5 MBq/ml after 2 hrs by HPLC analysis; format: ADME, cell-free; conditions: read-out: PPB (converted)
[12] = test system: Mus musculus; test: Drug metabolism in C57Bl/6JRccHsd mouse plasma assessed as retention time of radioactive metabolite at 3.6 MBq, iv measured at 20 mins by HPLC analysis; format: ADME, organism-based
In short: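 Male mice received 3.6 MBq tracer via tail vein. Cardiac blood was taken on heparin and centrifuged. Plasma was deproteinized with acetonitrile (1.5× plasma volume) and the supernatant run on reverse-phase C18 gradient HPLC. Fractions of 0.65 min were gamma-counted. Metabolite retention time was read from the 20 min sample.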

[13] = test system: Mus musculus; test: Retention time in C57Bl/6JRccHsd mouse plasma at 3.6 MBq, iv measured at 20 mins by HPLC analysis; format: ADME, organism-based
In short: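 Male mice given 3.6 MBq i.v.; cardiac plasma deproteinized with acetonitrile, supernatant run on C18 radio-HPLC gradient, 0.65 min fractions gamma-counted, activity expressed as cpm/total cpm.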

[14] = Fraction unbound in iv dosed C57Bl/6JRccHsd mouse plasma measured at 20 mins; format: ADME, organism-based; in short: as §2
[15] = Biodistribution in C57Bl/6JRccHsd mouse urine at 2.86 +/- 1.26 MBq, iv measured at 80 mins post dose pretreated with 50 umol/kg, ip prolyl oligopeptidase inhibitor KYP-2047 10 mins before compound dosing by SPECT analysis; format: ADME, organism-based; conditions: in vivo; in short: as §1
[16] = test system: Heart; test: Biodistribution in C57Bl/6JRccHsd mouse heart at 2.86 +/- 1.26 MBq, iv measured at 80 mins by SPECT analysis; format: ADME, organism-based; conditions: in vivo; in short: as §1
[17] = test system: Blood; test: Biodistribution in C57Bl/6JRccHsd mouse blood at 2.86 +/- 1.26 MBq, iv measured at 160 mins by SPECT analysis; format: ADME, organism-based; conditions: in vivo; in short: as §1
[18] = test system: Brain; test: Biodistribution in C57Bl/6JRccHsd mouse brain at 2.86 +/- 1.26 MBq, iv measured at 80 mins by SPECT analysis; format: ADME, organism-based; conditions: in vivo; in short: as §1
[19] = test system: Blood; test: Biodistribution in C57Bl/6JRccHsd mouse blood at 2.86 +/- 1.26 MBq, iv measured at 40 mins by SPECT analysis; format: ADME, organism-based; conditions: in vivo; in short: as §1
[20] = Plasma protein binding in iv dosed C57Bl/6JRccHsd mouse measured at 160 mins post dose pretreated with 50 umol/kg, ip prolyl oligopeptidase inhibitor KYP-2047 10 mins before compound dosing by SPECT analysis; format: ADME, organism-based; conditions: in vivo
In short: (§3)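 Male mice given 3.6 MBq tracer i.v. via lateral tail vein; blocking groups got POP inhibitor i.p. (50 µmol/kg, 10 mL/kg, 1% DMSO in 0.9% NaCl) 10 min before. Heparinized cardiac blood on ice, gamma-counted, spun 5 min at 2000 g; plasma counted, precipitated with 1.5 volumes acetonitrile, respun; cell-bound, protein-bound and free fractions expressed as % of blood activity; n = 3.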

[21] = test system: Blood; test: Biodistribution in C57Bl/6JRccHsd mouse blood at 2.86 +/- 1.26 MBq, iv measured at 160 mins post dose pretreated with 50 umol/kg, ip prolyl oligopeptidase inhibitor KYP-2047 10 mins before compound dosing by SPECT analysis; format: ADME, organism-based; conditions: in vivo; in short: as §1
[22] = test system: Blood; test: Biodistribution in C57Bl/6JRccHsd mouse blood at 2.86 +/- 1.26 MBq, iv measured at 20 mins post dose pretreated with 50 umol/kg, ip prolyl oligopeptidase inhibitor KYP-2047 10 mins before compound dosing by SPECT analysis; format: ADME, organism-based; conditions: in vivo; in short: as §1
[23] = test system: Muscle tissue; test: Biodistribution in C57Bl/6JRccHsd mouse muscle at 2.86 +/- 1.26 MBq, iv measured at 80 mins post dose pretreated with 50 umol/kg, ip prolyl oligopeptidase inhibitor KYP-2047 10 mins before compound dosing by SPECT analysis; format: ADME, organism-based; conditions: in vivo; in short: as §1
[24] = test system: Plasma; test: Stability in human plasma at 2.5 MBq/ml up to 120 mins by HPLC analysis; format: ADME, cell-free; conditions: 2 h
[25] = Drug uptake in iv dosed C57Bl/6JRccHsd mouse blood cells measured at 40 mins; format: ADME, organism-based; conditions: in vivo; in short: as §2
[26] = Fraction unbound in iv dosed C57Bl/6JRccHsd mouse plasma measured at 80 mins; format: ADME, organism-based; in short: as §3

A Drug uptake [1] of 7.77 % ID/g, a Drug uptake [2] of 20.1 % ID/g and a Drug uptake [3] of 0.76 %ID were found for `N#C[C@@H]1CCCN1C(=O)[C@@H]1CCCN1C(=O)CCCc1ccc([123I])cc1` in this work. For the same molecule, the Drug uptake [4] was 4 % ID/g, the Drug uptake [5] was 73% and the tissue uptake at 80 min [6] was 1.34 %ID/g. For the same molecule, the Drug uptake [7] was 2.15 % ID/g, the Drug uptake [8] was 1.54 % ID/g and the Drug uptake [9] was 0.43 %ID. The Drug uptake [10] was 14.67 % ID/g, the fraction unbound at 2 h, 2.5 MBq/ml [11] was 0.937 and the Retention_time [12] was 4 min. The Retention_time [13] was 7.15 min, the fraction unbound at 20 min [14] was 0.03 and the Drug uptake [15] was 45.24 % ID/g. The Drug uptake [16] was 12.2 % ID/g, the Drug uptake [17] was 2.1 % ID/g and the Drug uptake [18] was 0.62 % ID/g. For the same molecule, the Drug uptake [19] was 7.6 % ID/g, the PPB [20] was 0% and the Drug uptake [21] was 1 % ID/g. For the same molecule, the Drug uptake [22] was 10.9 % ID/g, the Drug uptake [23] was 0.59 % ID/g and the Stability [24] was “Stable”. It also gave a Drug uptake [25] of 90% and a fraction unbound at 80 min [26] of 0.15.

Source: ChEMBL document CHEMBL3232996, “Synthesis and biological evaluation of novel (123)I-labeled 4-(4-iodophenyl)butanoyl-L-prolyl-(2S)-pyrrolidines for imaging prolyl oligopeptidase in vivo” (Eur J Med Chem, 2014)
